ChEMBL document CHEMBL2016445, “Discovery of a novel class of potent and orally bioavailable sphingosine 1-phosphate receptor 1 antagonists” (J Med Chem, 2012)
Values belong to the compound of their own block, whether it stands above or below them.

How the values were obtained:
[1] = Drug uptake in nu/nu homozygous mouse plasma at 100 mg/kg, po as a solution of 10% EtOH/40% PEG400/20% Captisol/water + 1:1 HCl after 4 hrs by HPLC/MS/MS analysis; format: ADME, organism-based; parameters: dose 100 mg/kg, route oral
Method in brief: (§1)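 Female Nu/Nu mice (~8 wk, 20-22 g) given a single 100 mpk oral dose at 10 mL/kg. Vehicles: 10% EtOH/45% or 40% PEG400/water + 1 molar equiv HCl, 10% EtOH/40% PEG400/20% Captisol + HCl, or 10% NMP/90% corn oil. Heparinized blood collected 1 and 4 h post-dose; plasma analysed by HPLC/MS/MS.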

[2] = biological target: T1, Sphingosine 1-phosphate receptor 1 (Homo sapiens, UniProt P21453); assay: Antagonist activity at S1P1 receptor expressed in HEK293 cells assessed as inhibition of S1P-induced cAMP response after 90 mins by spectrophotometry; format: functional, cell-based
T1 sequence (P21453 whole entry): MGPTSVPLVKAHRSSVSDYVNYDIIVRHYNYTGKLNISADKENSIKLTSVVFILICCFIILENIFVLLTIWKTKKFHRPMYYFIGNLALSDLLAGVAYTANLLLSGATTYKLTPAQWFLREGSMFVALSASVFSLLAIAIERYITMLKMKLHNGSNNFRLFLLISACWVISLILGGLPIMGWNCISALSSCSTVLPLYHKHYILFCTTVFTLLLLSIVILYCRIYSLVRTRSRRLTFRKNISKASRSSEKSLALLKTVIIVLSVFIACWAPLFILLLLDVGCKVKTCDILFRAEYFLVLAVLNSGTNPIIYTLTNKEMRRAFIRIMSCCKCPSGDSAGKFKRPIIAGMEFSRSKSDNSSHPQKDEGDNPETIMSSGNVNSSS

[3] = Drug uptake in nu/nu homozygous mouse plasma at 100 mg/kg, po as a solution of 10% EtOH/40% PEG400/20% Captisol/water + 1:1 HCl after 1 hr by HPLC/MS/MS analysis; format: ADME, organism-based; parameters: dose 100 mg/kg, route oral; method in brief: as §1
Cytochrome P450 2C9 = Cytochrome P450 2C9 (Homo sapiens, UniProt P11712); assay: Inhibition of human CYP2C9 using tolbutamide as substrate by LC/MS/MS analysis; format: ADME
Sequence of Cytochrome P450 2C9 (P11712 whole entry): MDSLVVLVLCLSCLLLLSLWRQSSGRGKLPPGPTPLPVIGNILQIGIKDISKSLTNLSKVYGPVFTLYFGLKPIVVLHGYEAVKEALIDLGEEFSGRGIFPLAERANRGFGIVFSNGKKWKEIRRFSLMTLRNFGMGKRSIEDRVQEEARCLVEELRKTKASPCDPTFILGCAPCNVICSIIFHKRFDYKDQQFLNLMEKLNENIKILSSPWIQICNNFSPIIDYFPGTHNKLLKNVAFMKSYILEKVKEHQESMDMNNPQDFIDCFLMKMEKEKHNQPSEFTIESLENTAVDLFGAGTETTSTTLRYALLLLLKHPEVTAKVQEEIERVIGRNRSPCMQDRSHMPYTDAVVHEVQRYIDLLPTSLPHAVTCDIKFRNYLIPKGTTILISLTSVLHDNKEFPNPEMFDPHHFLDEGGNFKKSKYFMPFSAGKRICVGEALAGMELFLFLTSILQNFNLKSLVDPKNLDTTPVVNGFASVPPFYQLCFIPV
Method in brief: (§2)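 Pooled human liver microsomes in 100 mM potassium phosphate, pH 7.4, at 37 °C with 1000 µM NADPH for 15 min. Microsomes 0.15 mg/mL for CYP2C9 and CYP2D6, 0.25 mg/mL for CYP3A4. Inhibitor tested at six concentrations (0.2–50 µM). Reactions quenched with acetonitrile; metabolite measured by LC/MS/MS; IC50 from 4-parameter sigmoidal fit.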

[4] = Oral bioavailability in overnight fasted beagle dog at 3 mg/kg by HPLC/MS/MS analysis; format: ADME, organism-based, Canis lupus familiaris; details: in vivo
Method in brief: (§3)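 Male beagle dogs fasted overnight and fed again 4 h post-dose; groups of 3. Study design covered 3 mpk IV and PO. Oral dose by gavage at 3 mpk in EtOH/PEG400/water (5:45:50). K-EDTA blood taken pre-dose and at 0.08-48 h. Plasma assayed by HPLC/MS/MS; non-compartmental PK parameters.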

[5] = Half life in overnight fasted beagle dog at 3 mg/kg, po by HPLC/MS/MS analysis; format: ADME, organism-based, Canis lupus familiaris; parameters: dose 3 mg/kg, route oral; details: in vivo; method in brief: as §3
[6] = Cmax in overnight fasted CD Sprague-Dawley rat at 3 mg/kg, po by HPLC/MS/MS analysis; format: ADME, organism-based; parameters: dose 3 mg/kg, route oral; details: in vivo
Method in brief: (§4)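 Female Sprague-Dawley CD rats (9-10 wk, 201-225 g), fasted overnight and fed again 4 h post-dose. Given 3 mpk orally as a solution in EtOH/PEG400/water (5:45:50), n=4. Jugular-catheter blood drawn into heparin at 0.08-144 h (15 time points). Plasma assayed by HPLC/MS/MS; parameters from non-compartmental analysis.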

[7] = AUC (0 to infinity) in overnight fasted beagle dog at 3 mg/kg, po by HPLC/MS/MS analysis; format: ADME, organism-based, Canis lupus familiaris; parameters: time infinity, dose 3 mg/kg, route oral; details: plasma; method in brief: as §3
[8] = Drug uptake in nu/nu homozygous mouse plasma at 100 mg/kg, po as a suspension in 10% NMP/corn oil after 24 hrs by HPLC/MS/MS analysis; format: ADME, organism-based; parameters: dose 100 mg/kg, route oral
[9] = Drug uptake in nu/nu homozygous mouse plasma at 100 mg/kg, po as a suspension in 10% NMP/corn oil after 4 hrs by HPLC/MS/MS analysis; format: ADME, organism-based; parameters: dose 100 mg/kg, route oral; method in brief: as §1
[10] = Antitumor activity against human MDA-MB-231T cells xenografted in athymic nude mouse assessed as tumor growth inhibition at 100 mg/kg, po qd for 14 days post implantation measured for 14 days; format: functional; details: 336 h, read-out: TGI
Method in brief: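 MDA-MB-231T cells grown in DMEM with 10% FBS. 1 x 10⁶ cells in ice-cold HBSS implanted into the mammary fat pad of female athymic nude (NCr) mice, 5-8 wk. Daily oral dosing at 10 mL/kg, solutions made fresh daily. Tumor weight measured twice weekly; TGI calculated against vehicle and staging-day weights; 2-tailed t-test, p<0.05.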

[11] = biological target: Sphingosine 1-phosphate receptor 2 (Homo sapiens, UniProt O95136); assay: Antagonist activity at S1P2 receptor expressed in HEK293 cells assessed as inhibition of S1P-induced tango beta-arrestin recruitment preincubated for 30 mins prior S1P addition measured after 16 to 18 hrs by luciferase reporter gene assay; format: functional, cell-based
Sequence of Sphingosine 1-phosphate receptor 2 (O95136 whole entry): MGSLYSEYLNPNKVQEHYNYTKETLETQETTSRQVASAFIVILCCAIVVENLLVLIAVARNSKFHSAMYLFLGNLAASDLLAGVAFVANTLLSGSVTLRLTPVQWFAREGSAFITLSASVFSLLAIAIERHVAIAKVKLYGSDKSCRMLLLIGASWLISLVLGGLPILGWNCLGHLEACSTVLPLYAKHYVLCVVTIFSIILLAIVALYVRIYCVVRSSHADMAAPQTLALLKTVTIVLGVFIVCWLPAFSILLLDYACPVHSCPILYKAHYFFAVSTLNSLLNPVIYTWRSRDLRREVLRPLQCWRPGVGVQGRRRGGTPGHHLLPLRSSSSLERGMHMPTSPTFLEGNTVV

[12] = Half life in overnight fasted cynomolgus monkey at 3 mg/kg, po by HPLC/MS/MS analysis; format: ADME, organism-based, Macaca fascicularis; parameters: dose 3 mg/kg, route oral; details: in vivo
Method in brief: (§5)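 Male cynomolgus monkeys fasted overnight and fed again 4 h post-dose; groups of 3. Dosed 3 mpk intravenously and by oral gavage as a solution in EtOH/PEG400/water (5:45:50). K-EDTA blood taken pre-dose and at 0.08-48 h. Plasma assayed by HPLC/MS/MS; non-compartmental analysis.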

[13] = Oral bioavailability in overnight fasted CD Sprague-Dawley rat at 3 mg/kg by HPLC/MS/MS analysis; format: ADME, organism-based; details: in vivo
[14] = biological target: Sphingosine 1-phosphate receptor 3 (Homo sapiens, UniProt Q99500); assay: Antagonist activity at S1P3 receptor expressed in HEK293 cells assessed as inhibition of S1P-induced tango beta-arrestin recruitment preincubated for 30 mins prior S1P addition measured after 16 to 18 hrs by luciferase reporter gene assay; format: functional, cell-based
Sequence of Sphingosine 1-phosphate receptor 3 (Q99500 whole entry): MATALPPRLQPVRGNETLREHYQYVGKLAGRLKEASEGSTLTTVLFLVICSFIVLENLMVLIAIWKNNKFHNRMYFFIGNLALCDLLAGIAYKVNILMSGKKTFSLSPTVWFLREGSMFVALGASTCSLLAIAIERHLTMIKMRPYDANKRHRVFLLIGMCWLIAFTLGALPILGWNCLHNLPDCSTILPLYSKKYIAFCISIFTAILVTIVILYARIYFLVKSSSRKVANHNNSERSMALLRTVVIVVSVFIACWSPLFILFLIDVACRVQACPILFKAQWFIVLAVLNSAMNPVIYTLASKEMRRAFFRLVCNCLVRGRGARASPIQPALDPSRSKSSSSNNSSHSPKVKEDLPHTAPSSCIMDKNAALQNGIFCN

[15] = Oral bioavailability in overnight fasted cynomolgus monkey at 3 mg/kg by HPLC/MS/MS analysis; format: ADME, organism-based, Macaca fascicularis; details: in vivo; method in brief: as §5
[16] = AUC (0 to infinity) in overnight fasted cynomolgus monkey at 3 mg/kg, po by HPLC/MS/MS analysis; format: ADME, organism-based, Macaca fascicularis; parameters: time infinity, dose 3 mg/kg, route oral; details: plasma; method in brief: as §5
Cytochrome P450 2D6 = Cytochrome P450 2D6 (Homo sapiens, UniProt P10635); assay: Inhibition of human CYP2D6 using bufuralol as substrate by LC/MS/MS analysis; format: ADME; method in brief: as §2
Sequence of Cytochrome P450 2D6 (P10635 whole entry): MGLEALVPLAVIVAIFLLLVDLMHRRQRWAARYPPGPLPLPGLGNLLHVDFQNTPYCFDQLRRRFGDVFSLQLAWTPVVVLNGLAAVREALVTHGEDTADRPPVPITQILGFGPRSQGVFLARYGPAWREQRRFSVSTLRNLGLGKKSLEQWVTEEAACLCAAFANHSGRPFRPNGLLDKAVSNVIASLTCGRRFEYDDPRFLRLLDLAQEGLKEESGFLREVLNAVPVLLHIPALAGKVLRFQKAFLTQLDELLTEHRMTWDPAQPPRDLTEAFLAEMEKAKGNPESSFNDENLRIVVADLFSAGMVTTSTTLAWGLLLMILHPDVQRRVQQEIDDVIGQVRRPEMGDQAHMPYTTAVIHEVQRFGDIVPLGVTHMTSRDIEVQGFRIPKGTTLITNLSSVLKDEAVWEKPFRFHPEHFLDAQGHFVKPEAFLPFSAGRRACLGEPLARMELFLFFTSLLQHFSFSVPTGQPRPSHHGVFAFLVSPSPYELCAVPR

[17] = Cmax in overnight fasted cynomolgus monkey at 3 mg/kg, po by HPLC/MS/MS analysis; format: ADME, organism-based, Macaca fascicularis; parameters: dose 3 mg/kg, route oral; details: in vivo; method in brief: as §5
[18] = AUC (0 to infinity) in overnight fasted CD Sprague-Dawley rat at 3 mg/kg, po by HPLC/MS/MS analysis; format: ADME, organism-based; parameters: dose 3 mg/kg, route oral, time infinity; details: plasma; method in brief: as §4
[19] = biological target: T1, Sphingosine 1-phosphate receptor 1; assay: Antagonist activity at S1P1 receptor expressed in HEK293 cells assessed as inhibition of S1P-induced tango beta-arrestin recruitment preincubated for 30 mins prior S1P addition measured after 16 to 18 hrs by luciferase reporter gene assay; format: functional, cell-based
[20] = Half life in overnight fasted CD Sprague-Dawley rat at 3 mg/kg, po by HPLC/MS/MS analysis; format: ADME, organism-based; parameters: dose 3 mg/kg, route oral; details: in vivo; method in brief: as §4
Cytochrome P450 3A4 = Cytochrome P450 3A4 (Homo sapiens, UniProt P08684); assay: Inhibition of human CYP3A4 using testosterone as substrate by LC/MS/MS analysis; format: ADME; method in brief: as §2
Sequence of Cytochrome P450 3A4 (P08684 whole entry): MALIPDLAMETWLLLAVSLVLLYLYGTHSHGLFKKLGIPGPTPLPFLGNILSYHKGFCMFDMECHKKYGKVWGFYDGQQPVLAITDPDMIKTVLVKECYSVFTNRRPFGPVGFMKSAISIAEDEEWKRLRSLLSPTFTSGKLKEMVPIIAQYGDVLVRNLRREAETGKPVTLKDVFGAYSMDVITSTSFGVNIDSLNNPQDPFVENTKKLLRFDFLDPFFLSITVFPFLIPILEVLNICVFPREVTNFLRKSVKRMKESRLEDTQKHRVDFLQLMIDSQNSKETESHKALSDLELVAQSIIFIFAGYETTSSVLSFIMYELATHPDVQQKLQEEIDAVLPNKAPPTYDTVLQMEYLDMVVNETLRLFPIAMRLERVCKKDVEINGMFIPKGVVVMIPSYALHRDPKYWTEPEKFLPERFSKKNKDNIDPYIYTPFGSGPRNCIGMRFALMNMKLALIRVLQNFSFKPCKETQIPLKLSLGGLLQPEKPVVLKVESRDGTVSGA

[21] = Cmax in overnight fasted beagle dog at 3 mg/kg, po by HPLC/MS/MS analysis; format: ADME, organism-based, Canis lupus familiaris; parameters: dose 3 mg/kg, route oral; details: in vivo; method in brief: as §3

- concentration at 4 h [1]: 2.7 µM
- IC50 [2]: 0.239 µM
- concentration at 1 h [3]: 18.7 µM
Compound: O=C(Cc1c[nH]cn1)N[C@@H](COCc1ccccc1)c1nc2cc(Oc3ccc(F)cc3)ccc2[nH]1

- IC50 (Cytochrome P450 2C9): 17.3 µM
- bioavailability [4]: 99.9%
- half-life [5]: 34 h
- Cmax [6]: 3.2 µM
- AUC(0-inf) [7]: 108 µM·h
- concentration at 24 h [8]: 4.7 µM
- concentration at 4 h [9]: 16.7 µM
- IC50 [11]: > 10 µM
- half-life [12]: 6.4 h
- bioavailability [13]: 76.4%
- IC50 [14]: > 10 µM
- bioavailability [15]: 45.7%
- AUC(0-inf) [16]: 16.7 µM·h
- IC50 (Cytochrome P450 2D6): 20.3 µM
- Cmax [17]: 1.5 µM
- AUC(0-inf) [18]: 108 µM·h
- IC50 [19]: 0.026 µM
- IC50 [2]: 0.0058 µM
- half-life [20]: 22.5 h
- IC50 (Cytochrome P450 3A4): > 20 µM
- Cmax [21]: 5.4 µM
Compound: O=C(Nc1ccc(Oc2ccc(F)cc2)cc1)[C@@H]1C[C@@H](Cc2ccc(F)cc2)CN1C(=O)Cn1ccnn1
- inhibition in vivo at 100 mg/kg [10]: 43%
